Measurements published in ChEMBL document CHEMBL1122366, “Potential antiatherosclerotic agents. 3. Substituted benzoic and non benzoic acid analogues of cetaben” (1983).
“And” between values parts separate entries of the source, which are not always exact repeats. Equal values may be shown once.

Tests used:
Rattus norvegicus [1] = assay: In vivo sterol lowering activity at dose of 0.10 % of the diet; assay type: functional
Outline: (§1)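 Normal rats were dosed in the diet. Serum sterol and triglyceride levels were measured and expressed as the mean percent of control values. Significance versus control was reported at p < 0.05, 0.01 and 0.001.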

[2] = molecular target: T1, Sterol O-acyltransferase 1 (Rattus norvegicus) (UniProt O70536); assay: In vitro inhibition of acyl coenzyme A:cholesterol acyltransferase; design: concentration or dose not given beside the values; details: concentration not given here
T1 sequence (whole entry): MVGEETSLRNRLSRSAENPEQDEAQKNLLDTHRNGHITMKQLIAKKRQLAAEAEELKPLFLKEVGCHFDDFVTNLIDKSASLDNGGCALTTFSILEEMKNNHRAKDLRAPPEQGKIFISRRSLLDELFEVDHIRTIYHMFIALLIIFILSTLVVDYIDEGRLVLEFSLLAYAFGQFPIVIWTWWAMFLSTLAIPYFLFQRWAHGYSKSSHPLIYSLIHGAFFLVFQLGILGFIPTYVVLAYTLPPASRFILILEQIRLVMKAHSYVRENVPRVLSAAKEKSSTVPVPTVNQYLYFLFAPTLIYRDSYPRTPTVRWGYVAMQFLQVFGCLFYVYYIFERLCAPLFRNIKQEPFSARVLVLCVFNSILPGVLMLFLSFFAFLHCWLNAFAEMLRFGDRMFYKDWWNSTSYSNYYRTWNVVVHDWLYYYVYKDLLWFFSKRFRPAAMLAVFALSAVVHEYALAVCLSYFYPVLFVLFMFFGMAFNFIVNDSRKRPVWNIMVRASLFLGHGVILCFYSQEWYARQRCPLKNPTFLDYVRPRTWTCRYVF
Outline: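 Enzyme fatty acyl-CoA:cholesterol acyltransferase (ACAT), assayed in vitro at a single drug concentration of 5.2 μg/mL. The value is the mean percent inhibition of enzyme activity.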

Rattus norvegicus [3] = assay: In vivo triglyceride lowering activity dosed at 0.10 % of the diet.; assay type: functional; outline: as §1
Rattus norvegicus [4] = assay: In vivo sterol lowering activity when dosed as 0.03 % of the diet; assay type: functional; outline: as §1

CCCCCCCCCCCCCCCCNc1ccc(C(=O)OCC(COC(=O)CCCCCCCCCCCCCCC)OC(=O)CCCCCCCCCCCCCCC)cc1 (configuration not stated)
serum sterol level, percent of control (Rattus norvegicus [1]): <80% | inhibition [2]: 4% | serum triglyceride, percent of control (Rattus norvegicus [3]): 75%

CCCCCCCCCCCCCCCCNc1ccc(/C=N\N=C(\N)NCc2ccccc2)cc1
serum sterol level, percent of control (Rattus norvegicus [1]): 94% | inhibition [2]: 0% | serum triglyceride, percent of control (Rattus norvegicus [3]): <49%

CCCCCCCCCCCCCCCCN(C(=O)CCCCCCCCCCCCCCC)c1ccc(C(=O)OCC(O)CO)cc1 (configuration not stated)
serum sterol level, percent of control (Rattus norvegicus [1]): 99% | inhibition [2]: 14% | serum triglyceride, percent of control (Rattus norvegicus [3]): 72%

CCCCCCCCCCCCCCCCNc1ccc(CCCC(=O)OCC)cc1
serum sterol level, percent of control (Rattus norvegicus [1]): 99% | inhibition [2]: 0% | serum triglyceride, percent of control (Rattus norvegicus [3]): 76%

CCCCCCCCCCCCCCCCN(C(C)=O)c1ccc(C(=O)OCC(O)CO)cc1 (configuration not stated)
serum sterol level, percent of control (Rattus norvegicus [1]): 106% | inhibition [2]: 0% | serum triglyceride, percent of control (Rattus norvegicus [3]): 110%

CCCCCCCCCCCCCCCCN(C(=O)C(F)(F)F)c1ccc(C(=O)NO)cc1
serum sterol level, percent of control (Rattus norvegicus [1]): 96% | inhibition [2]: 0% | serum triglyceride, percent of control (Rattus norvegicus [3]): 91%

CCCCCCCCCCCCCCCCNc1cc(C(=O)OC)cc(C(=O)OC)c1
serum sterol level, percent of control (Rattus norvegicus [1]): 108% | inhibition [2]: 6% | serum triglyceride, percent of control (Rattus norvegicus [3]): 86%

CCCCCCCCCCCCCCCCNc1ccc(C(=O)OCC2COC(c3ccccc3)O2)cc1 (configuration not stated)
serum sterol level, percent of control (Rattus norvegicus [1]): 84% | serum triglyceride, percent of control (Rattus norvegicus [3]): <50%

CCCCCCCCCCCCCCCCNc1ccc(C(=O)OC2CCCCCC2)cc1
serum sterol level, percent of control (Rattus norvegicus [1]): <87% | inhibition [2]: 0% | serum triglyceride, percent of control (Rattus norvegicus [3]): 84%

CCCCCCCCCCCCCCCCN(C(C)=O)c1ccc(C(=O)OCC(COC(C)=O)OC(C)=O)cc1 (configuration not stated)
serum sterol level, percent of control (Rattus norvegicus [1]): 101% | inhibition [2]: 12% | serum triglyceride, percent of control (Rattus norvegicus [3]): 111%

CCCCCCCCCCCCCCCCNc1ncc(C(=O)OCC)cn1
inhibition [2]: 13%

CCCCCCCCCCCCCCCCNc1ccc(C(=O)NC(C)C(=O)O)cc1 (configuration not stated)
serum sterol level, percent of control (Rattus norvegicus [1]): 102% | inhibition [2]: 45% | serum triglyceride, percent of control (Rattus norvegicus [3]): 132%

CCCCCCCCCCCCCCCCN(C(=O)C(F)(F)F)c1ccc(C(=O)N2CCCCC2)cc1
serum sterol level, percent of control (Rattus norvegicus [1]): 92% | inhibition [2]: < 68% | serum triglyceride, percent of control (Rattus norvegicus [3]): <68%

CCCCCCCCCCCCCCCCN(C(=O)C(F)(F)F)c1ccc(C(=O)Nc2ccc(C(=O)OCC)cc2)cc1
serum sterol level, percent of control (Rattus norvegicus [1]): 95% | inhibition [2]: < 25% | serum triglyceride, percent of control (Rattus norvegicus [3]): <69%

CCCCCCCCCCCCCCCCN(CC)c1ccc(C(=O)O)cc1
inhibition [2]: < 72%

CCCCCCCCCCCCCCCCN(C(C)=O)c1ccc(C(=O)OCC(O)COC(C)=O)cc1 (configuration not stated)
serum sterol level, percent of control (Rattus norvegicus [1]): 97% | inhibition [2]: 4% | serum triglyceride, percent of control (Rattus norvegicus [3]): 113%

CCCCCCCCCCCCCCCCN(C(=O)C(F)(F)F)c1ccc(C(=O)C(C(=O)OCC)C(=O)OC(C)(C)C)cc1 (configuration not stated)
serum sterol level, percent of control (Rattus norvegicus [1]): 90% | inhibition [2]: < 49% | serum triglyceride, percent of control (Rattus norvegicus [3]): <64%

CCCCCCCCCCCCCCCCN(CCCCCCCCCCCCCCCC)c1ccc(CCCC(=O)OCC)cc1
serum sterol level, percent of control (Rattus norvegicus [1]): 103% | inhibition [2]: 18% | serum triglyceride, percent of control (Rattus norvegicus [3]): 90%

CCCCCCCCCCCCCCCCNc1ccc(C(C#N)O[Si](C)(C)C)cc1 (configuration not stated)
serum sterol level, percent of control (Rattus norvegicus [1]): 82% | inhibition [2]: 0% | serum triglyceride, percent of control (Rattus norvegicus [3]): <36%

CCCCCCCCCCCCCCCCNc1ccc(C(=O)OC/C=C/COC(=O)c2ccc(NCCCCCCCCCCCCCCCC)cc2)cc1
serum sterol level, percent of control (Rattus norvegicus [1]): 91% | inhibition [2]: 10%

CCCCCCCCCCCCCCCCNc1ccc(-c2nn[nH]n2)cc1
serum sterol level, percent of control (Rattus norvegicus [1]): 89% | inhibition [2]: 78% | serum triglyceride, percent of control (Rattus norvegicus [3]): 91%

CCCCCCCCCCCCCCCCNc1ccc(C(=O)OCC(O)COCC)cc1 (configuration not stated)
serum sterol level, percent of control (Rattus norvegicus [1]): <68% | inhibition [2]: 9% | serum triglyceride, percent of control (Rattus norvegicus [3]): <47%

CCCCCCCCCCCCCCCCNc1ccc(C(=O)OCC(COC(=O)c2ccc(NCCCCCCCCCCCCCCCC)cc2)OC(C)=O)cc1
serum sterol level, percent of control (Rattus norvegicus [1]): 89% | inhibition [2]: 2% | serum triglyceride, percent of control (Rattus norvegicus [3]): <63%

CCCCCCCCCCCCCCCCNc1ccc(C(=O)OCC(COC(C)=O)OC(C)=O)cc1 (configuration not stated)
serum sterol level, percent of control (Rattus norvegicus [1]): <66% | inhibition [2]: 22% | serum triglyceride, percent of control (Rattus norvegicus [3]): <40%

CCCCCCCCCCCCCCCCNc1ccc(C(=O)OCC(O)COC)cc1 (configuration not stated)
serum sterol level, percent of control (Rattus norvegicus [1]): <77% | inhibition [2]: 0% | serum triglyceride, percent of control (Rattus norvegicus [3]): <65%

CCCCCCCCCCCCCCCCNc1ccc(C(=O)OC)c(C)c1
serum sterol level, percent of control (Rattus norvegicus [1]): 99% | inhibition [2]: 0% | serum triglyceride, percent of control (Rattus norvegicus [3]): <60%

CCCCCCCCCCCCCCCCNc1ccc(C(=O)Oc2cccnc2)cc1
serum sterol level, percent of control (Rattus norvegicus [1]): 93% | inhibition [2]: < 22% | Diet (Rattus norvegicus [3]): 92%

CCCCCCCCCCCCCCCCNc1ccc(C(=O)Oc2ccc(C(=O)OC(C)(C)C)cc2)cc1
serum sterol level, percent of control (Rattus norvegicus [1]): 103% | serum triglyceride, percent of control (Rattus norvegicus [3]): <67%

CCCCCCCCCCCCCCCCN(C(C)=O)c1ccc(CO)cc1
serum sterol level, percent of control (Rattus norvegicus [1]): 99% | inhibition [2]: < 22% | serum triglyceride, percent of control (Rattus norvegicus [3]): 105%

CCCCCCCCCCCCCCCCNc1ccc(CO)cc1.Cl
serum sterol level, percent of control (Rattus norvegicus [1]): 99% | serum triglyceride, percent of control (Rattus norvegicus [3]): 100%

CCCCCCCCCCCCCCCCNc1ccc(C(=O)OCC)c(F)c1
serum sterol level, percent of control (Rattus norvegicus [1]): 90% | serum triglyceride, percent of control (Rattus norvegicus [3]): <68%

CCCCCCCCCCCCCCCCN(C(=O)C(F)(F)F)c1ccc(C(=O)N2CCCCCC2)cc1
serum sterol level, percent of control (Rattus norvegicus [1]): 95% | inhibition [2]: < 75% | serum triglyceride, percent of control (Rattus norvegicus [3]): <66%

CCCCCCCCCCCCCCCCN(C)c1ccc(C(=O)OCC(O)CO)cc1 (configuration not stated)
serum sterol level, percent of control (Rattus norvegicus [1]): 99% | inhibition [2]: 0% | serum triglyceride, percent of control (Rattus norvegicus [3]): 93%

CCCCCCCCCCCCCCCCNc1ccc(C(=O)OC)cn1
serum sterol level, percent of control (Rattus norvegicus [1]): 114% | serum sterol level, percent of control (Rattus norvegicus [4]): 108%

CCCCCCCCCCCCCCCCNc1ccc(C(=O)OC)c(F)c1
serum sterol level, percent of control (Rattus norvegicus [1]): 99% | inhibition [2]: < 23% | serum triglyceride, percent of control (Rattus norvegicus [3]): 79%

CCCCCCCCCCCCCCCCN(C(=O)C(F)(F)F)c1ccc(C(=O)NNC(C)=O)cc1
serum sterol level, percent of control (Rattus norvegicus [1]): <81% | inhibition [2]: < 50% | serum triglyceride, percent of control (Rattus norvegicus [3]): <61%

CCCCCCCCCCCCCCCCNc1ccc(C(=O)OCC2COC(C)(C)O2)cc1 (configuration not stated)
serum sterol level, percent of control (Rattus norvegicus [1]): 86% | inhibition [2]: 0% | serum triglyceride, percent of control (Rattus norvegicus [3]): <68%

CCCCCCCCCCCCCCNc1ccc(C(=O)OCC(O)CO)cc1 (configuration not stated)
serum sterol level, percent of control (Rattus norvegicus [1]): <80% | inhibition [2]: 27% | serum triglyceride, percent of control (Rattus norvegicus [3]): <47%

CCCCCCCCCCCCCCCCNc1ccc(C(O)C(N)=O)cc1 (configuration not stated)
serum sterol level, percent of control (Rattus norvegicus [1]): 94% | inhibition [2]: 34% | serum triglyceride, percent of control (Rattus norvegicus [3]): 57%

CCCCCCCCCCCCCCCCNc1ccc(C(=O)CC(=O)OC)cc1
serum sterol level, percent of control (Rattus norvegicus [1]): <84% | inhibition [2]: < 43% | serum triglyceride, percent of control (Rattus norvegicus [3]): <47%

CCCCCCCCCCCCCCCCNc1ccc(C(=O)N(C)C)cc1
serum sterol level, percent of control (Rattus norvegicus [1]): 93% | inhibition [2]: 48% | serum triglyceride, percent of control (Rattus norvegicus [3]): 89%

CCCCCCCCCCCCCCCCNc1ccc(SCC(=O)OCC)cc1
serum sterol level, percent of control (Rattus norvegicus [1]): 99% | inhibition [2]: 13% | serum triglyceride, percent of control (Rattus norvegicus [3]): 126%

CCCCCCCCCCCCCCCCNc1ccc(C(=O)N2CCCCC2)cc1
serum sterol level, percent of control (Rattus norvegicus [1]): 83% | inhibition [2]: < 55% | serum triglyceride, percent of control (Rattus norvegicus [3]): <61%

CCCCCCCCCCCCCCCCNc1ccc(C(C)O)cc1 (configuration not stated)
serum sterol level, percent of control (Rattus norvegicus [1]): 93% | inhibition [2]: < 33% | serum triglyceride, percent of control (Rattus norvegicus [3]): 93%

CCCCCCCCCCCCCCCCNc1ccc(C(=O)O)c(O)c1
serum sterol level, percent of control (Rattus norvegicus [1]): 108% | inhibition [2]: 49% | serum triglyceride, percent of control (Rattus norvegicus [3]): <57%

CCCCCCCCCCCCCCCCNc1csc(C#N)c1
serum sterol level, percent of control (Rattus norvegicus [1]): 92% | inhibition [2]: < 41% | serum triglyceride, percent of control (Rattus norvegicus [3]): 99%

CCCCCCCCCCCCCCCCNc1ccc(CO)cc1
inhibition [2]: 10% and 16%

CCCCCCCCCCCCCCCCNc1csc(C(=O)OCC)c1
serum sterol level, percent of control (Rattus norvegicus [1]): 112% | inhibition [2]: < 24%

CCCCCCCCCCCCCCCCNc1ccc(C(=O)NS(=O)(=O)c2ccc(C)cc2)cc1
inhibition [2]: < 77%

CCCCCCCCCCCCCCCCNc1ccc(C(=O)OCC(O)CO)cc1 (configuration not stated)
inhibition [2]: 0%

CCCCCCCCCCCCCCCCNc1ccc(C#N)cc1.Cl
serum sterol level, percent of control (Rattus norvegicus [1]): 100% | serum triglyceride, percent of control (Rattus norvegicus [3]): 88%

CCCCCCCCCCCCCCCCN(CCCCCCCCCCCCCCCC)c1ccc(CCC(=O)OCC)cc1
serum sterol level, percent of control (Rattus norvegicus [1]): 94% | inhibition [2]: 28% | serum triglyceride, percent of control (Rattus norvegicus [3]): 84%

CCCCCCCCCCCCCCCCNc1ccc(C#N)cc1
inhibition [2]: 8% and < 30%

CCCCCCCCCCCCCCCCNc1ccc(C(=O)OCC)cc1F
serum sterol level, percent of control (Rattus norvegicus [1]): 105% | inhibition [2]: 5% | serum triglyceride, percent of control (Rattus norvegicus [3]): 74%
